Test: Toxicity liver stage against HepG2, at 10uM
Assay type: cell-based
Design: test concentration 10 uM, cell line HepG2-A16-CD81EGFP
Settings: human, HepG2-A16-CD81EGFP cells; read-out: INHIBITION
Procedure, shortened: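 Uninfected HepG2-A16-CD81EGFP cells, 3 × 10^3 per well, 1536-well, plated on prespotted compound at 10 μM final, parasite-free screening media added to match infected plates; puromycin 10 μM positive, DMSO 0.5% negative; run in parallel with 48 h PbLuc assay at 37 °C, 5% CO2; viability by CellTiter-Glo luminescence, normalized to controls.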

| SMILES | cytotoxicity at 10 µM |
| --- | --- |
| COCCN1CCO[C@@H]2CN(C(=O)COc3ccc(C)cc3)C[C@@H]2C1 | -0.572% |
| CCc1ccccc1OC1CN(C(=O)c2ccnc(OC)c2)C1 | 32.8% |
| CC(=O)N1CCN(Cc2ccc(C)o2)CC2(CC(=O)N(C)C2)C1 (stereo unspecified) | -2.01% |
| Cc1cnn(CCNCc2nccn2Cc2ccccc2)c1 | 5.91% |
| COc1ccnc(NC(=O)c2cscc2C)c1 | -16% |
| COCC1(Nc2nc(C)nc3c2cnn3C)CCCC1 | 37.4% |
| CCC(=O)N1CCC2(CC1)CC(CC(=O)N(C)C)c1ccc(F)cc12 (stereo unspecified) | -101% |
| CS(=O)(=O)c1cn[nH]c1C1CCCN1C(=O)c1cccnc1 (stereo unspecified) | -14.6% |
| Cc1ccc2c(c1)N(C(=O)c1cc[nH]c(=O)c1)CC(C)O2 (stereo unspecified) | 2.71% |
| Cc1nc(CN2CCc3ncnc(C4CC4)c3CC2)cs1 | -81.9% |
| COc1cc(C)nc(N2CCN(C(=O)COCC3CC3)CC2)n1 | -5.92% |
| CC(=O)N1CCC(c2nc3ccc(C)cn3n2)CC1 | 0.819% |
| CCc1nnc2n1CCN(C(=O)COCCc1ccccc1)C2 | -8.28% |
| Cn1cc(N2C[C@@H]3CN(CC4CCOCC4)C[C@@H]3C2=O)cn1 | 11.1% |
| CC(C)c1nc2n(n1)CC(Nc1ncnc3ccccc13)CC2 (stereo unspecified) | -0.95% |
| OCCN1CCC(F)(F)C2(CCN(c3cnccn3)C2)C1 (stereo unspecified) | 8.24% |
| Cc1cccc(SC2CCN(Cc3nc(CC4CC4)no3)CC2)c1 | -6.51% |
| CCc1noc(C(C)N(C)CC(=O)Nc2ccc(Br)cc2C)n1 (stereo unspecified) | 19.6% |
| c1cncc(COCC2CC[C@H]3[C@H]2OCCN3Cc2ccoc2)c1 (stereo partly specified) | 1.2% |
| CN(C)c1ccc2c(c1)CN(C(=O)c1cnccn1)C2c1cnco1 (stereo unspecified) | 3.55% |
| CCn1cnnc1CCNS(=O)(=O)N1CCCC1c1ccco1 (stereo unspecified) | -136% |
| CC(C)N(C)S(=O)(=O)NCc1cccnc1N(C)C | 2.57% |
| COCCN1CCc2ncnc(-c3ccccc3)c2CC1 | 9.99% |

| SMILES | cytotoxicity at 10 µM |
| --- | --- |
| Cn1c(CN2CCC(N3CCNC3=O)CC2)cc(=O)n(C)c1=O | -2.03% |
| O=S(=O)(Cc1c(F)cccc1F)NCCOc1cccnc1 | -39.7% |
| Cc1nn(C)c(N2CCOCC2)c1CNC(c1ccccc1)C1CC1 (stereo unspecified) | 4.45% |
| Cc1noc(C2CCN(C(=O)c3cc(Br)ccc3F)CC2)n1 | -6.14% |
| CCN(C)C[C@@H]1CN(Cc2cccc(O)c2)C[C@@H]1CO | -1.13% |
| OCc1ccc(CN2CCC(n3cc(-c4ccc(F)cc4)nn3)CC2)o1 | 5.54% |
| CCN1CCC(NC(=O)CN2CCCC(NS(C)(=O)=O)C2)CC1 (stereo unspecified) | 2.94% |
| CN1CCN(Cc2cnc3n2CCN(C(=O)c2cscn2)C3)CC1 | -78.2% |
| Cc1nc(O)cc(CN2CCC=C(CN(C)C(=O)c3ccco3)C2)n1 | 8.82% |
| CCN1CCN(C2CCN(Cc3cc(C)on3)CC2)C1=O | -5.74% |
| O[C@H]1[C@H](NCCc2ccccn2)c2ccccc2C12CCNCC2 | 13.7% |
| Cc1ccc(C(NC(=O)CCNC(=O)c2ccoc2)C(F)(F)F)cc1 (stereo unspecified) | 9.49% |
| Cc1cc(C)c(CNC(=O)NCCNc2cnccn2)c(=O)[nH]1 | -43.6% |
| Cc1cc(-c2nn(C)c(Cl)c2CN2CC[C@@](O)(C3CCC3)[C@H](C)C2)no1 | -7.23% |
| CC(CCN(C)C)NC(=O)c1cccc(C(F)(F)F)c1F (stereo unspecified) | -52.6% |
| CCOc1cccc(NC(=O)Cc2cccc(O)c2)n1 | -0.116% |
| O=C(c1ccccc1)N1CC[C@H]2C[C@@H](c3nccs3)O[C@@H]2C1 | -5.44% |
| Cc1nc(C2CCCN2CCOCC2CC2)no1 (stereo unspecified) | -4.56% |
| COC(=O)c1ccccc1NC(=O)c1nc2ccccc2n(C)c1=O | -9.99% |
| CC(C)Cc1noc(CN(C)C2CCS(=O)(=O)C2)n1 (stereo unspecified) | 5.7% |
| COc1ccc(C(=O)N2CCC(Nc3ccc(C)nn3)CC2)c(F)c1 | 1.15% |
| CSc1ncc(CN2C[C@@H]3CC[C@H]2CN(C2CCOCC2)C3)cn1 | -0.943% |
| Cc1nc(N)ncc1C(=O)N1CCCC1(C)C(=O)N(C)C (stereo unspecified) | 10.2% |

| SMILES | cytotoxicity at 10 µM |
| --- | --- |
| CCNC(=O)C(C)NC(=O)Nc1ccccc1SCC (stereo unspecified) | -7.4% |
| CN1CCc2c(C#N)c(NCCCN3CCOCC3)n3cnnc3c2C1 | -7.14% |
| COc1ccc(C(=O)N2CCN(c3cc(CCN)nc(C)n3)CC2)cc1 | -8.56% |
| OC1COCCN(Cc2cccc(N3CCOCC3)c2)C1 (stereo unspecified) | -12.6% |
| COc1ccccc1[C@@H]1CN(Cc2cc(C(C)(C)C)[nH]n2)C[C@H]1C(=O)O | 18.4% |
| O=C(COCc1nc(-c2ccncc2)no1)N1CCOCC1 | -7.08% |
| CCS(=O)(=O)N1CCOC2(CCCN(c3ccc(C)nn3)C2)C1 (stereo unspecified) | 0.253% |
| COc1ncccc1CNC(=O)NC(C)Cn1cccn1 (stereo unspecified) | -12.5% |
| Cc1noc(C)c1CN1CCOC2(CCCN(c3ccccn3)C2)C1 (stereo unspecified) | 11.6% |
| CCc1ccc(O)c(C(=O)N2CCN(CC(=O)N(CC)CC)CC2)c1 | 4.49% |
| CCCN1CCC(C(=O)NCCN(CC)c2ccccc2C)CC1 | 15.7% |
| CC(NC(=O)C1CCN(S(N)(=O)=O)CC1)c1cccc(OC(F)F)c1 (stereo unspecified) | -8.5% |
| COc1ccc(CNC(=O)NC(C)(C(=O)O)c2ccco2)cc1F (stereo unspecified) | 0.808% |
| CN(Cc1nc2ccsc2c(=O)[nH]1)C[C@@H]1CCCN2CCCC[C@H]12 | -7.33% |
| Cc1nc(NC2CCN(S(=O)(=O)c3ccccc3)CC2)[nH]c(=O)c1C | -3.45% |
| CCN(CC)CCCNCc1cc2cc(C)cc(C)c2[nH]c1=O | 7.63% |
| O=C(NCCC1CN(Cc2c[nH]cn2)CCO1)Nc1ccccc1 (stereo unspecified) | -1.92% |
| Cc1nc2ncc3c(=O)n(C)ccc3n2n1 | -15.4% |
| CN(Cc1coc(-c2ccccc2)n1)C1CCCN(c2cccnn2)C1 (stereo unspecified) | -14% |
| Cc1cc(C)c2cc(CNCC3CCCO3)c3nn(C)c(=O)n3c2c1 (stereo unspecified) | -4.63% |
| CNC(=O)C1CCCN(c2nc(-c3ccco3)nc3c2CCNCC3)C1 (stereo unspecified) | -7.74% |
| CC(C)Oc1ccc(CNC(=O)c2cc(C(N)=O)cs2)cc1F | 12.6% |
| CCOCCN1CCN(CC(=O)N2CCC2)CC1CC (stereo unspecified) | -2.15% |

| SMILES | cytotoxicity at 10 µM |
| --- | --- |
| O=C(c1ccncc1)N1CC2(CCNCC2)c2cc(Cl)ccc21 | -3.22% |
| Cc1nn(-c2ncccn2)c2c1C(c1cnn(C)c1)SCC(=O)N2 (stereo unspecified) | -45% |
| O=C(Nc1cc(-c2cccnc2)no1)C1CCC1 | 2.82% |
| Cc1cnn(CCC(=O)N2CCCN(c3ncccc3C#N)CC2)c1 | 4.11% |
| CC(C)(C)NC(=O)NC(=O)CN1C=Nc2ccccc2S1(=O)=O | -8.68% |
| O=C1CSCN1CC(=O)N1CCCC1c1nc2ccccc2s1 (stereo unspecified) | -12.7% |
| CCOc1ccc(C(=O)N2CCCC2Cn2cc(C)cn2)cn1 (stereo unspecified) | -20.2% |
| COCCNc1ccccc1CNC(=O)NCc1nc(C)c(C)s1 | 5.75% |
| CN(C)c1ccc(C(=O)N2CCN(Cc3cscn3)CC2)cc1F | -11.7% |
| COc1ccccc1CC(=O)N(CCN1CCOCC1)Cc1ccco1 | 2.91% |
| CNC(=O)CN1CCO[C@H]2CN(C(=O)c3ccncc3F)C[C@H]21 | -155% |
| CSCCCN1CCCC1c1noc(C(C)C)n1 (stereo unspecified) | -12.5% |
| CS(=O)(=O)NCC1CCN(C(=O)Oc2ccccc2)CC1 | -151% |
| Cc1ccccc1CSc1nc(N)cc(N2C[C@H](O)[C@@H](N(C)C)C2)n1 | 17.3% |
| CCN(CC)C(=O)CN(C)C1CCc2ccccc21 (stereo unspecified) | -5.1% |
| NC(=O)COc1ccc(CN2CC[C@@]3(O)CCCC[C@H]3C2)cc1Cl | -6.87% |
| COc1c(C2CCCN2C(=O)c2ccco2)c(C)nn1C (stereo unspecified) | -1.68% |
| COc1ccccc1OC1(C(=O)O)CCN(c2cnccn2)CC1 | -27.5% |
| Cc1cc(NCCNc2cccnc2)nc(-c2ccccc2O)n1 | 47.9% |
| CCS(=O)(=O)N1CCCC(Cc2cnccn2)C1 (stereo unspecified) | -10.3% |
| OCC1CCN(Cc2cc3c(cc2Br)OCCO3)CC1 | 6.84% |
| Cc1cc(F)cc(S(=O)(=O)Nc2noc(C)n2)c1 | 3.11% |
| Cc1ncccc1NS(=O)(=O)Cc1cccc(F)c1 | 2.43% |

| SMILES | cytotoxicity at 10 µM |
| --- | --- |
| CC(=O)Nc1nc(C(=O)N2CCCC(n3nc(C)cc3C)C2)cs1 (stereo unspecified) | 0.74% |
| O=C(NCc1cn2cccnc2n1)C1CC(=O)N(Cc2cccnc2)C1 (stereo unspecified) | -3.23% |
| CNC(=O)NC(=O)C(C)N(C)CCCc1cc(-c2ccccc2)no1 (stereo unspecified) | -11.6% |
| N#Cc1ccccc1CN1CCc2sccc2C1 | -0.572% |
| COc1ccc(-c2nnc(SC(C)C(=O)NC3CC3)[nH]2)c(OC)c1 (stereo unspecified) | 45.3% |
| CN(C)c1ncc(-c2cccc(F)c2)c(C2CNCCO2)n1 (stereo unspecified) | -29.9% |
| O=C(Cc1ccc(Br)cc1)N1CC(S(=O)(=O)C2CCCCC2)C1 | -1.13% |
| COCCNC(=O)N1CCOCC1c1c(C)nn(C)c1C (stereo unspecified) | -8.18% |
| Cn1cc(C2COC3(CCN(C(=O)c4ccccn4)CC3)C2)cn1 (stereo unspecified) | -87.1% |
| Cc1noc(C)c1CNC(=O)Nc1ccc(N2CCOC2=O)cc1 | -2.93% |
| CN(C)C(=O)NCc1ncn2c1CN(Cc1cccs1)CCC2 | 8.07% |
| COc1ccc(CN2CCCC3(CC2)CNC(=O)O3)cc1OC (stereo unspecified) | 5.75% |
| CC(C)NC(=O)N(Cc1cc(O)nc2ccccc12)C(C)C | 0.266% |
| OC(CN1CCOCC1)c1cc(Cl)ccc1Cl (stereo unspecified) | -1.57% |
| CC(C)CN1C(=O)CO[C@@H]2CN(C(=O)[C@H]3CCCO3)C[C@H]21 | -5.12% |
| Cc1cc(NC(=O)NCC(c2ccccc2)N2CCOCC2)n(C)n1 (stereo unspecified) | -11% |
| COc1c(CNC2CCCOc3ccccc32)c(C)nn1C (stereo unspecified) | 1.86% |
| Cc1ccoc1C(=O)N1CCNCC1C(=O)NCc1ccncc1 (stereo unspecified) | 6.03% |
| CCS(=O)(=O)c1ccc(N2CCC(NC(=O)C(C)SC)CC2)cc1 (stereo unspecified) | 7.99% |
